Screening results (PubChem)
Sampled rows, rich in hits. Any-hit rate of the full collection: about 2%.
EBNA-1 inh – EBNA-1 DNA-binding inhibitors, primary screen, biochemical, fluorescence polarization; inhibition, % at 14.8 µM; 300,000 tested, 0.34% active; in the data active means inhibition above about 28%
ZTA counter – ZTA (EBV) inhibition in EBNA-1 counter-screen. P03206. inhibition, % at 11 µM. AID 2234. ZTA-DNA binding, fluorescence polarization. 320,000 tested, 0.15% active; in the data active means inhibition above about 33%
Target sequence (P03206 whole entry, looked up): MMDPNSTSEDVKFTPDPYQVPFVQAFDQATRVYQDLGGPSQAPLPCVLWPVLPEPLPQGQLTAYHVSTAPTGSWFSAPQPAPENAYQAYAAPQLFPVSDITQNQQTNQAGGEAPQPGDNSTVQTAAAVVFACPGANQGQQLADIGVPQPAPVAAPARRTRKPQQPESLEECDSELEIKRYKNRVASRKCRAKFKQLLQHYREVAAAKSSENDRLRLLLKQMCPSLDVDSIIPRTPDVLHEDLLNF
FID counter – compounds displacing fluorescent DNA intercalator, primary screen, artefact control for HCV NS3 helicase inhibitor project, biochemical, FID fluorescence; DNA fluorescent intercalator displacement; inhibition, % at 7.9 µM; 290,000 tested, 0.17% active; in the data active means inhibition above about 37%;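 further: 0% = vehicle and 100% = reference compound; higher means more ethidium bromide displaced from hairpin DNA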
GPR7 antagonist – GPR7 receptor antagonists, primary screen, cell-based, fluorescence, single concentration; Neuropeptides B/W receptor type 1 (Homo sapiens), P48145; GPR7-expressing cells, fluorescence antagonist assay; inhibition, % at 4.4 µM; 290,000 tested, 1.1% active; AID 1861, 2009; in the data active means inhibition above about 16%, passing the limit was not always enough;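 further: cells stimulated with the agonist NPW; 0% = agonist with vehicle and 100% = vehicle without agonist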
Target sequence (P48145 whole entry, looked up): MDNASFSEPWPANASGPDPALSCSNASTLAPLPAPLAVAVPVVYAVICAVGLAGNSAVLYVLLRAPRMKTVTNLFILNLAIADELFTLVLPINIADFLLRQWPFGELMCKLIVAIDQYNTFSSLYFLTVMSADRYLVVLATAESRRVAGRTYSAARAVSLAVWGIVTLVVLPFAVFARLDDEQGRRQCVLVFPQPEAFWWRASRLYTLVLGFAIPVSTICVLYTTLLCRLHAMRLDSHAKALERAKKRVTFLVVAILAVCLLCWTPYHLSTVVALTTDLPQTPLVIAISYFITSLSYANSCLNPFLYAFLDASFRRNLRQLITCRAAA
HCV NS3 hel inh – inhibitors of HCV NS3 helicase, primary screen, biochemical, Cy5 molecular beacon fluorescence; Hepatitis C virus NS3 helicase; NS3 helicase DNA unwinding; inhibition, % at 10.9 µM; 290,000 tested, 0.56% active; AID 1800, 2009;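 active means inhibition above the mean of all tested compounds plus 3 SD, set per campaign, cut at about 35% in these data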;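 further: 0% = DMSO wells and 100% = thioflavine S control wells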
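System: Hepatitis C virus NS3 helicase domain fragment enzyme | Reagent: Annealed dual-labelled DNA beacon duplex, ATP-started | Compound dosing: 10.9 µM single point, 0.8% DMSO | Incubation: 1 h reaction at 25 °C, ATP-initiated | Technique: Cy5 fluorescence | Evaluation: Percent inhibition from t60/t0 fluorescence ratio | Benchmarks: Low DMSO, high thioflavine S at 110 µM | Replication: Singlicate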
EBNA-1 inh conf – EBNA-1 DNA-binding inhibitors, retest, confirmation, biochemical, fluorescence polarization, triplicate; 830 tested, 35% active; AID 2292, 2010; inhibition, % at 14.8 µM; Recombinant EBNA-1 DBD, Cy5-DNA fluorescence polarization; shares compounds with EBNA-1 inh;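 active means mean inhibition across replicates above a set limit taken from the earlier primary screen, cut at about 28% in these data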;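 further: plate controls were EBNA-1 protein with DMSO for no effect and wells lacking EBNA-1 for full effect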
ZTA counter trip – EBV Zta DNA binding inhibitors, counter-screen for EBNA-1 inhibitor project, biochemical, fluorescence polarization, triplicate. shares compounds with EBNA-1 inh. Zta-ZRE DNA binding, Cy5 fluorescence polarization. inhibition, % at 11.1 µM. 830 tested, under 10 active. AID 2328, 2010;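 active means mean inhibition over triplicates above a set limit taken from the primary EBNA-1 screen, cut at about 37% in these data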;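 further: purified full length Zta protein with Cy5 labeled ZRE DNA probe; 0% = Zta with DMSO and 100% = wells lacking Zta protein; inhibitors lower polarization by freeing the labeled DNA probe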
The depositor's hits bear a star; . = no result given; + = active, no number; ! = a repeat was not active.

SMILES	EBNA-1 inh	ZTA counter	FID counter	GPR7 antagonist	HCV NS3 hel inh	EBNA-1 inh conf	ZTA counter trip
O=C(CN1C(=O)c2ccccc2C1=O)Nc1ccccc1C(F)(F)F	1	-2	1	-3	6	.	.
Cc1sc2nc(SCC(=O)Nc3ccccc3F)[nH]c(=O)c2c1C	30*	1	-5	-5	-10	42*	-16
O=C1CC(c2ccc(O)cc2)Oc2cc(O)cc(O)c21 (stereo unspecified)	3	-24	-3	-5	-1	.	.
CCOC(=O)c1cc2cc(CC(=O)c3ccc(OCC)cc3O)ccc2o1	28*	-9	0	7	0	30*	9
CC1CCN(S(=O)(=O)c2ccc(NC(=O)Cn3nnc(-c4ccccc4)n3)cc2)CC1	30*	19	-6	-17	-35	5	-15
COc1ccc(O)c(/C=N/NC(=O)CCC(=O)Nc2ccc(C)cc2)c1	50*	10	-11	11	-28	0	6
O=C(O)C(F)=C1c2ccccc2-c2ccccc21	-1	4	.	.	.	.	.
COc1ccc(N2CCN(C(=S)Nc3ccc(F)cc3)CC2)cc1	34*	-17	-9	4	6	25	7
O=C1CCC(=O)N1CC(=O)N1CCCc2ccccc21	-1	10	-3	-13	0	.	.
CCOCCCN(C)C1CCN(C(=O)c2oc3ccccc3c2NC(=O)c2ccc(F)cc2)CC1	-4	2	13	-6	-5	.	.
Cc1cc(S(=O)(=O)Nc2noc3ccccc23)ccc1F	-16	-9	-10	0	-7	.	.
CCCc1cc(=O)[nH]c(SCC(=O)N2CCc3ccccc3C2)n1	.	-25	.	.	.	.	.
CCn1c(CC(=O)Nc2ccccc2F)nnc1SCC(=O)Nc1nncs1	4	-5	-13	-2	-7	.	.
N#Cc1c(SCc2c(Cl)cccc2Cl)nc(N)[nH]c1=S	.	-14	.	.	.	.	.
CC1CCCC(C)N1C(=O)COC(=O)c1ccc(F)c(S(=O)(=O)N2CCOCC2)c1 (stereo unspecified)	9	7	-17	-8	2	.	.
CCc1nc(SCC(=O)c2c[nH]c3ccccc23)n[nH]1	6	-6	-2	-11	-4	.	.
COc1ccc(CN(CCN(C)C)c2ccccn2)cc1	+!	31	1	-13	1	8	8
COC(=O)C1CCN(S(=O)(=O)CCNC(=O)c2ccc3c(c2)OCO3)CC1	-1	8	.	.	.	.	.
Cc1c(C(=O)NCc2ccc3c(c2)OCO3)sc2nc(-c3ccc(F)cc3)cn12	37*	-5	0	2	-2	8	4
COc1cc(C(=O)Oc2ccc(/C=N/NC(=O)c3ccncc3)cc2)cc(OC)c1OC	34*	0	-47	-14	-2	-14	-11
COc1ccc2sc(N(CCCN(C)C)C(=O)c3nc4ccccc4s3)nc2c1	3	-14	4	-7	-2	.	.
Cc1ccc(Nc2nc(Oc3ccc(OCc4ccccc4)nn3)nc(N3CCOCC3)n2)cc1	32*	-6	-9	-8	5	3	-5
CCn1c(SCC(=O)NCCc2ccccc2)nc2c([nH]c3ccccc32)c1=O	42*	11	-14	2	-8	7	6
COC(=O)c1ccc(C2=NOC(C)(c3nnc(Cc4ccccc4)o3)C2)cc1 (stereo unspecified)	-4	-5	.	.	.	.	.
COC(=O)c1c(NC(=O)c2ccccc2)sc2c1CC(C)(C)OC2	32*	13	-2	-3	5	2	0
SMILES	EBNA-1 inh	ZTA counter	FID counter	GPR7 antagonist	HCV NS3 hel inh	EBNA-1 inh conf	ZTA counter trip
Cc1cccc(OCC(=O)N/N=C\C=C\c2ccc3c(c2)OCO3)c1C	59*	-7	-6	1	2	80*	-1
COc1ccc(NC(=O)CSCC(=O)Nc2cccc3ncccc23)cc1	0	-4	.	.	.	.	.
COCCN(CC(=O)Nc1cccc(C)c1C)C(=O)Cc1sc(C)nc1-c1ccc(F)cc1	.	-4	.	.	.	.	.
COc1ccc(NC(=O)CCC(=O)c2cccs2)cc1S(=O)(=O)Nc1ccc(Cl)cc1	34*	16	-20	6	-11	17	0
O=C(Cn1cnc2ccccc2c1=O)Nc1nc2ccccc2s1	45*	5	3	-5	2	55*	2
CCN1C(=O)c2ccc(C(=O)Nc3ccc4c(c3)OCO4)cc2C1=O	4	0	-3	-5	4	.	.
O=C(Cc1ccccc1)NCC(=O)N/N=C/c1cccnc1	-3	-8	-5	2	-1	.	.
O=C(O)c1ccc(S(=O)(=O)N(Cc2ccccc2)C2CCCCC2)cc1	10	-2	-35	0	6	.	.
Cc1[nH]c2ccccc2c1/C=C/C(=O)c1ccncc1	38*	-3	-1	-5	14	9	-4
CCCN1CCN(C(=O)Cn2nc(C)n3c(cc4sccc43)c2=O)CC1	-4	0	-4	-11	9	.	.
O=C1[C@H]2[C@@H](c3ccc(F)cc3)N3C(=O)N(c4cccc(F)c4)C(=O)[C@@]3(Cc3ccccc3)[C@H]2C(=O)N1C1CCCCC1	81*	6	.	.	.	9	-15
NC(=O)N/N=C/c1ccc(N2CCOCC2)s1	-1	-14	-8	-5	-7	.	.
Cc1nnc2c(NC3CCCCC3)nc3ccccc3n12	6	0	-24	-11	-12	.	.
COc1ccccc1CNC(=O)/C(C#N)=C/c1ccc(OC)c(OC)c1OC	-6	-15	-28	22	3	.	.
CCn1c(COc2ccccc2C)nnc1SCC(=O)Nc1cc(C)on1	50*	0	1	-6	-4	3	13
CCOc1ccc(NC(=O)C(=O)N/N=C\c2ccc(CNS(=O)(=O)c3ccccc3)o2)cc1	63*	-14	-2	-7	-4	58*	-2
CC(OC(=O)c1nc(Cl)ccc1Cl)C(=O)Nc1ccccc1F (stereo unspecified)	-4	-3	.	.	.	.	.
COc1ccccc1CNC(=O)c1ccc2nc3[nH]c4ccccc4c3nc2c1	65*	8	-3	-12	-18	67*	-10
